According to ChEMBL document CHEMBL4382210, “Identification of novel benzothiopyranone compounds against Mycobacterium tuberculosis through scaffold morphing from benzothiazinones” (Eur J Med Chem, 2018):

Tests used:
[1] = Oral bioavailability in BALB/C mouse at 25 mg/kg by LC/TSQ quantum access mass spectrometry; assay type: ADME, organism-based; details: in vivo
How it was run: (§1)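 Male Balb/c mice (22–23 g), three per route. Single dose of 25 mg/kg p.o. (2.5 mg/mL in 0.5% carboxymethyl cellulose + 0.5% Tween 80) or 10 mg/kg i.v. (2.0 mg/mL in 20% HP-β-CD with 4 mol/L HCl). Blood sampled 5, 15, 30 min, 1, 2, 4, 7, 24 h. Plasma extracted with acetonitrile plus terfenadine internal standard, then LC-MS/MS on a C18 column. F = (AUCpo×dose_iv)/(AUCiv×dose_po).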

[2] = AUC (0 to infinity) in BALB/C mouse at 10 mg/kg, iv by LC/TSQ quantum access mass spectrometry; assay type: ADME, organism-based; set-up: dose 10 mg/kg, route intravenous, time infinity; details: in vivo; how it was run: as §1
[3] = target: Cytochrome P450 2D6 (Homo sapiens, UniProt P10635); assay: Inhibition of CYP2D6 in human liver microsomes after 20 mins by LC-MS/MS analysis; assay type: ADME
How it was run: (§2)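 Compound at 0.1–50 µM incubated 20 min with human liver microsomes (0.2 mg/mL) and the CYP isoform, alongside isoform-specific probe substrates. Substrate remaining measured by LC-MS/MS at each concentration to derive IC50.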

[4] = target: Voltage-gated inwardly rectifying potassium channel KCNH2 (Homo sapiens, UniProt Q12809); assay: Inhibition of human ERG expressed in HEK293 cells by whole-cell patch clamp assay; assay type: cell-based
How it was run: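 HEK293 cells stably transfected with hERG. Current recorded by whole-cell manual patch clamp at 25 °C, sampled at 10 kHz. Five concentrations tested (30, 10, 3.0, 1.0, 0.3 µM) in duplicate for IC50, with dofetilide as positive control.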

[5] = tested on: Vero; assay: Cytotoxicity against African green monkey Vero cells assessed as reduction in cell viability after 48 hrs by MTT assay; assay type: cell-based; details: Chlorocebus sabaeus
How it was run: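 Vero or HepG2 cells in RPMI1640 with 10% FBS at 37 °C, 5% CO2, seeded at 4×10^5 cells/mL. Threefold dilutions at 64–0.26 µg/mL final for 48 h. Cells then washed with HBSS, MTT added for 4 h, absorbance read at 492 nm. IC50 taken relative to untreated control.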

[6] = Tmax in BALB/C mouse at 25 mg/kg, po by LC/TSQ quantum access mass spectrometry; assay type: ADME, organism-based; details: in vivo; how it was run: as §1
[7] = MRT (0 to infinity) in BALB/C mouse at 25 mg/kg, po by LC/TSQ quantum access mass spectrometry; assay type: ADME, organism-based; details: in vivo; how it was run: as §1
[8] = target: Cytochrome P450 2C9 (Homo sapiens, UniProt P11712); assay: Inhibition of CYP2C9 in human liver microsomes after 20 mins by LC-MS/MS analysis; assay type: ADME; how it was run: as §2
[9] = MRT (0 to infinity) in BALB/C mouse at 10 mg/kg, iv by LC/TSQ quantum access mass spectrometry; assay type: ADME, organism-based; details: in vivo; how it was run: as §1
[10] = tested on: Mycobacterium tuberculosis; assay: Antimicrobial activity against Mycobacterium tuberculosis H37Rv after 7 days by MABA; assay type: functional; details: 168 h
How it was run: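 Strain H37Rv or clinical isolates grown to late log phase in 7H9-ADC-TG, washed, resuspended in PBS, filtered (8 µm) and frozen. On day 7 Tween 80 and alamar blue added, read 16–24 h later (ex 530/em 590). MIC = lowest concentration giving ≥90% fluorescence reduction versus bacterium-only controls.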

Chain of Cytochrome P450 2D6 (P10635 whole entry, canonical isoform): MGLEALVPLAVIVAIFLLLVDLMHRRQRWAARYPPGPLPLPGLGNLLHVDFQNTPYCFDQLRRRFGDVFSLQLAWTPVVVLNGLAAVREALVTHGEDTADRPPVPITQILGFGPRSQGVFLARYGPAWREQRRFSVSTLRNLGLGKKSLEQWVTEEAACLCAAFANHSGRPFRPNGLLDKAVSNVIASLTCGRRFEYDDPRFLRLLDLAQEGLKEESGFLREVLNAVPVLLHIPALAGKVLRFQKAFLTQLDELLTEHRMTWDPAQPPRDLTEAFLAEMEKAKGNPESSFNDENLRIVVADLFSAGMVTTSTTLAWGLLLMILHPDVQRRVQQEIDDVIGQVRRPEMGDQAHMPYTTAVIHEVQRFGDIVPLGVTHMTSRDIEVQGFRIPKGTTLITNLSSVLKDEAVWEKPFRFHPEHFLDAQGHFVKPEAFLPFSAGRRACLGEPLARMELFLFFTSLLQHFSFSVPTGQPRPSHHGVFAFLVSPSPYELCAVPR
Chain of Cytochrome P450 2C9 (P11712 whole entry): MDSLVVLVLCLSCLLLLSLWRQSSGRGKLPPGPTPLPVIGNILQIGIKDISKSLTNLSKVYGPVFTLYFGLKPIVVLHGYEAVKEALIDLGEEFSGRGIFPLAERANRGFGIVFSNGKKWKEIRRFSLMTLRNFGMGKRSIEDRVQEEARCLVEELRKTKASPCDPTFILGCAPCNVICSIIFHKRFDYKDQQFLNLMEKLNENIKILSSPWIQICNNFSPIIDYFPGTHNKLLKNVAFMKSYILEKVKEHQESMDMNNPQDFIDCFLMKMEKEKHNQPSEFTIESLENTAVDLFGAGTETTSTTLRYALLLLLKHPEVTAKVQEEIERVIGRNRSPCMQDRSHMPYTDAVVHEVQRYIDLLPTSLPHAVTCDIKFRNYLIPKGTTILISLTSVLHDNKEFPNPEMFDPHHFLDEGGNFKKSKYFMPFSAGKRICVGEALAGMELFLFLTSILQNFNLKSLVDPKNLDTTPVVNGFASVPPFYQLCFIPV
Chain of Voltage-gated inwardly rectifying potassium channel KCNH2 (Q12809 whole entry): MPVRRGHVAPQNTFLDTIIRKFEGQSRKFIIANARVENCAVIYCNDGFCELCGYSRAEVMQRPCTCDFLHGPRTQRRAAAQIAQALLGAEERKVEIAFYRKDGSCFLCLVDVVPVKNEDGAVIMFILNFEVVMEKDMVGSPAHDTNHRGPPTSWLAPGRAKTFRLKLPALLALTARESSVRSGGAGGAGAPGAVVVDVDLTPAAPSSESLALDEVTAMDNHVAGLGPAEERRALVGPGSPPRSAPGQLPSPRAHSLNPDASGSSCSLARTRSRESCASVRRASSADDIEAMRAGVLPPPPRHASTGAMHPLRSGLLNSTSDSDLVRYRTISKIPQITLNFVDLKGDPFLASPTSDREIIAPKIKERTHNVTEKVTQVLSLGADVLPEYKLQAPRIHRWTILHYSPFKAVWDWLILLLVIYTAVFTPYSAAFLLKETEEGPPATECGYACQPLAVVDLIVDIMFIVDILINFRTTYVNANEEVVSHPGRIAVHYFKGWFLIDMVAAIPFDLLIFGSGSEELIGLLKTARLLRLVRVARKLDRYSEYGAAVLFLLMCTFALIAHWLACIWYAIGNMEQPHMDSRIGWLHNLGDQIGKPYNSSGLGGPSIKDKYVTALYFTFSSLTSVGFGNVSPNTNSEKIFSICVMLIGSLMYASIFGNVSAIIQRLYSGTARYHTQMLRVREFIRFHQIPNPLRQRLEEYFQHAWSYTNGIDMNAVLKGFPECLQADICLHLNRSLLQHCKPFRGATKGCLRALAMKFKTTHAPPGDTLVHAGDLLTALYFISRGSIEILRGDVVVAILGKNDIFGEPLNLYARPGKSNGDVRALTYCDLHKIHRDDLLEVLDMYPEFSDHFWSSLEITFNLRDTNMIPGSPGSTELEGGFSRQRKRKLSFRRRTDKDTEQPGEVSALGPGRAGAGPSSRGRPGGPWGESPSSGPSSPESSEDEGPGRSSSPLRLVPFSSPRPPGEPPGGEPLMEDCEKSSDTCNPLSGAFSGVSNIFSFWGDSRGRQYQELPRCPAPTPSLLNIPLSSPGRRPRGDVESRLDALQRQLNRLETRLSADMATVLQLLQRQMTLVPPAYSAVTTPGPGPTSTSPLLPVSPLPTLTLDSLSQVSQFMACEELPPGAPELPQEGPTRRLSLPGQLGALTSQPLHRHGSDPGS

O=c1cc(N2CCN(CC3CCCCC3)CC2)sc2c([N+](=O)[O-])cc(C(F)(F)F)cc12
bioavailability [1]: 13.1%
AUC(0-inf) [2]: 5180 ng·h/mL
IC50 [3]: > 50 µM
IC50 [4]: > 30 µM
IC50 [5]: > 64 µg/mL
Tmax [6]: 0.5 h
MRT inf [7]: 6.59 h
IC50 [8]: > 50 µM
MRT inf [9]: 4.91 h
MIC90 [10]: < 0.016 µg/mL
